Data published in ChEMBL document CHEMBL2424600, “Synthetic polyamines activating autophagy: effects on cancer cell death” (Eur J Med Chem, 2013).
Activity calls are given as the source filed them. The rule behind the calls is not given here.

What was measured:
[1] = test system: HeLa; test: Cytotoxicity against human HeLa cells assessed as cell survival after 24 hrs by trypan blue exclusion assay; format: functional, cell-based
In short: (§1)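 Cells exposed 24 h to increasing concentrations (DMSO vehicle, 0.1% of medium; controls got DMSO) at 37 °C, 5% CO2. Viability by trypan blue exclusion, triplicate samples, at least 10 fields counted each; survival as % of viable cells vs control. IC50 read from dose–response curve as concentration giving 50% survival.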

[2] = Cytotoxicity against human C-28/I2 cells assessed as cell survival after 24 hrs by trypan blue exclusion assay; format: cell-based; settings: C28/I2, 24 h; in short: as §1
[3] = test system: Thymocyte; test: Cytotoxicity against rat thymocytes assessed as cell survival after 24 hrs by trypan blue exclusion assay; format: cell-based; in short: as §1
[4] = test system: HeLa; test: Induction of autophagy in human HeLa cells assessed as acidic vesicles accumulation at 20 uM after 3 hrs by acridine orange staining-based immunofluorescence microscopic analysis; format: functional, cell-based
In short: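 HeLa incubated 3 h with 20 µM compound; acidic vesicle accumulation scored after acridine orange staining. Triplicate means ± S.E.M.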

[5] = test system: HeLa; test: Induction of autophagy in human HeLa cells assessed as conversion of LC3-1 protein to LC3-2 protein at 8 mM after 24 hrs by Western blot analysis; format: functional, cell-based
In short: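 HeLa incubated 24 h with DENSPM (25 µM) or spermidine (8 mM); LC3-I/LC3-II processing by Western blot of 50 µg protein with monoclonal anti-LC3 antibody.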

[6] = test system: U2OS; test: Cytotoxicity against human U2OS cells assessed as cell survival after 24 hrs by trypan blue exclusion assay; format: functional, cell-based; in short: as §1
[7] = test system: HeLa; test: Induction of intracellular peroxide formation in human HeLa cells at 2 uM after 3 hrs by DCFDA staining-based flow cytometric analysis; format: functional, cell-based
In short: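 HeLa treated 3 h with 2 µM, then loaded with 5 µM DCFDA for 30 min at 37 °C. DCF fluorescence measured by flow cytometry with logarithmic amplification; mean fluorescence channel vs DMSO control.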

[8] = test system: HeLa; test: Induction of apoptosis in human HeLa cells assessed as nuclear fragmentation at 2 uM after 24 hrs by DAPI staining assay; format: functional, cell-based
In short: (§2)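 HeLa treated 24 h with 2 µM, then stained with DAPI and scored for chromatin condensation and nuclear fragmentation/condensation.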

[9] = test system: HeLa; test: Cytotoxicity against human HeLa cells assessed as decrease in cell survival at 2 uM after 24 hrs at pH 6.4 by trypan blue exclusion assay; format: functional, cell-based
In short: (§3)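 HeLa given 2 µM for 24 h with uptake-modifying conditions: 0.5 mM spermine plus 1 mM aminoguanidine (inhibits serum amine oxidases); 0.1 mM DFMO with 48 h pretreatment; or medium adjusted to pH 6.4 with HCl instead of 7.2. Survival by trypan blue exclusion vs control; triplicate means ± S.E.M.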

[10] = test system: HeLa; test: Cytotoxicity against human HeLa cells assessed as decrease in cell survival at 2 uM after 24 hrs by trypan blue exclusion assay in presence of DFMO; format: functional, cell-based; in short: as §3
[11] = test system: HeLa; test: Induction of apoptosis in human HeLa cells assessed as increase in caspase 3/7 activity at 2 uM after 24 hrs by DEVD-based fluorometric analysis; format: functional, cell-based
In short: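 HeLa treated 24 h with 25 µM DENSPM (positive control) or the indicated concentrations of compound; DEVDase (caspase 3/7) activity measured. Means ± S.E.M. of three replicates vs control.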

[12] = test system: HeLa; test: Disruption of mitochondrial membrane potential in human HeLa cells at 2 uM after 4 hrs by DiOC6/propidium iodide staining-based flow cytometric analysis; format: functional
In short: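 After treatment, HeLa (1 × 10^6 cells/mL) stained with 4 nM DiOC6 for 40 min at 37 °C in the dark, counterstained with 5 µg/mL propidium iodide to exclude dead cells. Flow cytometry with logarithmic amplification, argon laser; mean green fluorescence channel recorded.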

[13] = test system: HeLa; test: Induction of apoptosis in human HeLa cells assessed as chromatin condensation at 2 uM after 24 hrs by DAPI staining assay; format: functional, cell-based; in short: as §2
[14] = test system: HeLa; test: Cytotoxicity against human HeLa cells assessed as decrease in cell survival up to 3 mM after 24 hrs by trypan blue exclusion assay in presence of N-acetylcysteine; format: functional, cell-based
In short: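 HeLa exposed 24 h to the indicated concentrations with or without 5 mM N-acetylcysteine. Survival by trypan blue exclusion relative to control; triplicate means ± S.E.M.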

[15] = Cytotoxicity against human SH-SY5Y cells assessed as cell survival after 24 hrs by trypan blue exclusion assay; format: functional, cell-based; in short: as §1
[16] = test system: SAOS-2; test: Cytotoxicity against human p53-deficient Saos2 cells assessed as cell survival after 24 hrs by trypan blue exclusion assay; format: functional, cell-based; settings: SAOS-2, 24 h; in short: as §1
[17] = test system: HeLa; test: Induction of autophagy in human HeLa cells assessed as conversion of LC3-1 protein to LC3-2 protein at 2 uM after 3 hrs by Western blot analysis; format: functional, cell-based
In short: (§4)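 HeLa treated 3 h with 2 µM in presence or absence of 5 mM NAC; 50 µg protein analysed by Western blot with monoclonal antibody recognising LC3-I (18 kDa) and LC3-II (16 kDa).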

[18] = test system: HeLa; test: Induction of autophagy in human HeLa cells assessed as appearance of vacuoles in cytoplasm containing mitochondrion at 2 uM after 24 hrs by transmission electron microscopic analysis; format: functional, cell-based
In short: (§5)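 HeLa seeded on glass slides at 1.3 × 10^6 cells/well for 24 h, treated 24 h with 2 µM, fixed in 2.5% glutaraldehyde in 0.1 M phosphate buffer 2 h at 4 °C, post-fixed in 1% OsO4 1 h at 4 °C, examined by transmission electron microscopy for cytoplasmic vacuoles.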

[19] = test system: HT-29; test: Cytotoxicity against human HT-29 cells assessed as cell survival after 24 hrs by trypan blue exclusion assay; format: functional, cell-based; settings: HT-29, 24 h; in short: as §1
[20] = test system: HeLa; test: Induction of autophagy in human HeLa cells assessed as appearance of acidic vesicular organelles at 2 uM after 3 hrs by acridine orange staining-based immunofluorescence microscopic analysis in presence of N-acetylcysteine; format: functional, cell-based
In short: (§6)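 HeLa treated 3 h with DMSO or 2 µM, with or without 2 h pretreatment with 5 mM NAC; stained with acridine orange and imaged by fluorescence microscopy for cells with orange–red acidic vesicular organelles. Two independent experiments.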

[21] = test system: HL-60; test: Cytotoxicity against human HL60 cells assessed as cell survival after 24 hrs by trypan blue exclusion assay; format: functional, cell-based; settings: HL-60, 24 h; in short: as §1
[22] = test system: HT-29; test: Cytotoxicity against human HT-29 cells assessed as cell survival after 48 hrs by trypan blue exclusion assay; format: functional, cell-based; settings: HT-29, 48 h
In short: (§7)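 Cells exposed 48 h to increasing concentrations in DMSO (0.1% of medium) at 37 °C, 5% CO2. Trypan blue exclusion counts, at least 10 fields per sample, survival as % of viable control cells. IC50 interpolated from dose–response curve; means ± S.E.M. of three to four replicates.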

[23] = test system: LoVo; test: Cytotoxicity against human LoVo cells assessed as cell survival after 48 hrs by trypan blue exclusion assay; format: functional, cell-based; in short: as §7
[24] = test system: HeLa; test: Cytotoxicity against human HeLa cells assessed as decrease in cell survival at 2 uM after 24 hrs by trypan blue exclusion assay in presence of necrostatin-1; format: functional, cell-based
In short: (§8)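 HeLa pretreated 2 h with Z-VADfmk (50 µM) or necrostatin-1 (20 µM), then exposed to compound for 24 h. Viability by trypan blue exclusion, survival as % of viable control cells; means ± S.E.M. of three determinations.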

[25] = test system: HeLa; test: Induction of apoptosis in human HeLa cells assessed as nuclear condensation at 2 uM after 24 hrs by DAPI staining assay; format: functional, cell-based; in short: as §2
[26] = test system: HeLa; test: Induction of autophagy in human HeLa cells assessed as appearance of acidic vesicular organelles at 2 uM after 3 hrs by acridine orange staining-based immunofluorescence microscopic analysis; format: functional, cell-based; in short: as §6
[27] = test system: LoVo; test: Cytotoxicity against human LoVo cells assessed as cell survival after 24 hrs by trypan blue exclusion assay; format: functional, cell-based; in short: as §1
[28] = test system: HeLa; test: Cytotoxicity against human HeLa cells assessed as decrease in cell survival at 2 uM after 24 hrs by trypan blue exclusion assay in presence of Z-VADfmk; format: functional, cell-based; in short: as §8
[29] = test system: HeLa; test: Cytotoxicity against human HeLa cells transfected with Atg5 siRNA assessed as decrease in cell survival at 2 uM after 24 hrs by trypan blue exclusion assay; format: functional, cell-based
In short: (§9)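 HeLa at 50% confluence transfected 24 h with 100 nM (final) Atg5 or control siRNA, then after a further 24 h incubated 24 h ± 2 µM compound. Cell death by trypan blue; acidic vesicle accumulation by acridine orange staining. Atg5 knockdown checked by blot. Triplicate means ± S.E.M.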

[30] = test system: HeLa; test: Cytotoxicity against human HeLa cells assessed as decrease in cell survival at 2 uM after 24 hrs by trypan blue exclusion assay relative to control; format: functional; settings: read-out: Survival
In short: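 HeLa cells grown in EMEM with 10% FBS, 1% glutamine, 1% nonessential amino acids, 1 mM pyruvate and antibiotics at 37 °C in 5% CO2. Compound added from DMSO stock (DMSO 0.1% of volume; controls got DMSO only) and exposed 24 h. Viability read by trypan blue exclusion in triplicate samples, at least 10 fields counted. Survival given as % viable cells versus control.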

[31] = test system: U2OS; test: Cytotoxicity against human U2OS cells assessed as cell survival after 48 hrs by trypan blue exclusion assay; format: functional, cell-based; in short: as §7
[32] = test system: HeLa; test: Induction of autophagy in human HeLa cells transfected with Atg5 siRNA assessed as acidic vesicles accumulation at 2 uM after 24 hrs by acridine orange staining-based immunofluorescence microscopic analysis relative to cell transfected with control siRNA; format: functional; in short: as §9
[33] = test system: HeLa; test: Induction of autophagy in human HeLa cells assessed as appearance of vacuoles in cytoplasm containing organic materials at 2 uM after 24 hrs by transmission electron microscopic analysis; format: functional, cell-based; in short: as §5
[34] = Cytotoxicity against human SH-SY5Y cells assessed as cell survival after 48 hrs by trypan blue exclusion assay; format: functional, cell-based; in short: as §7
[35] = test system: HeLa; test: Cytotoxicity against human HeLa cells assessed as cell survival after 48 hrs by trypan blue exclusion assay; format: functional, cell-based; in short: as §7
[36] = test system: HeLa; test: Cytotoxicity against human HeLa cells assessed as decrease in cell survival at 2 uM after 24 hrs by trypan blue exclusion assay in presence of spermine; format: functional, cell-based; in short: as §3
[37] = test system: HL-60; test: Cytotoxicity against human HL60 cells assessed as cell survival after 48 hrs by trypan blue exclusion assay; format: functional, cell-based; settings: HL-60, 48 h; in short: as §7
[38] = test system: HeLa; test: Induction of autophagy in human HeLa cells assessed as conversion of LC3-1 protein to LC3-2 protein at 2 uM after 3 hrs by Western blot analysis in presence of N-acetylcysteine; format: functional, cell-based; in short: as §4
[39] = test system: HeLa; test: Induction of autophagy in human HeLa cells assessed as conversion of LC3-1 protein to LC3-2 protein at 2 uM after 3 hrs by Western blot analysis in presence of bafilomycin A; format: functional, cell-based
[40] = test system: SAOS-2; test: Cytotoxicity against human p53-deficient Saos2 cells assessed as cell survival after 48 hrs by trypan blue exclusion assay; format: functional, cell-based; settings: SAOS-2, 48 h; in short: as §7

Structure (SMILES): c1ccc(C(CNCCCCCCNCCCCCCCCNCCCCCCNCC(c2ccccc2)c2ccccc2)c2ccccc2)cc1
- IC50 [1]: 18 µM
- IC50 [2]: 60 µM
- IC50 [3]: 82 µM
- Activity [4]: Active

Structure (SMILES): NCCCCNCCCN
- Activity [5]: Active

Structure (SMILES): c1ccc(C(CNCCCCCCNCCCCCCCCCCCCNCCCCCCNCC(c2ccccc2)c2ccccc2)c2ccccc2)cc1
- IC50 [6]: 1.1 µM
- Activity [7]: Active
- IC50 [1]: 1.6 µM
- Activity [8]: inactive
- Activity [9]: inactive
- Activity [10]: Active
- Activity [11]: inactive
- Activity [12]: >50%
- Activity [13]: inactive
- Activity [14]: inactive
- IC50 [15]: 2.8 µM
- IC50 [16]: 0.9 µM
- Activity [17]: Active
- Activity [18]: Active
- IC50 [19]: 2.4 µM
- IC50 [2]: 4.3 µM
- Activity [20]: inactive
- IC50 [21]: 1.9 µM
- IC50 [22]: 1.1 µM
- IC50 [23]: 0.8 µM
- Activity [24]: Active
- Activity [25]: inactive
- Activity [26]: Active
- IC50 [27]: 2 µM
- IC50 [3]: 6.8 µM
- Activity [28]: Active
- Activity [29]: Active
- viability at 2 µM [30]: 50%
- IC50 [31]: 0.4 µM
- Activity [32]: inactive
- Activity [33]: Active
- IC50 [34]: 0.9 µM
- IC50 [35]: 0.6 µM
- Activity [36]: Active
- IC50 [37]: 0.7 µM
- Activity [38]: inactive
- Activity [39]: Active
- IC50 [40]: 0.3 µM
